Shown are actives, neighbours in structure and some others; about 1.3% of the full set was active somewhere.
HKDC1 inh: HKDC1 (human) hexokinase inhibition | recombinant HKDC1, G6PDH/diaphorase resazurin coupled fluorescence | Q2TB90 | AID 493160 | inhibition, % at 20 µM | hit rate 0.16% among 340,000;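 active means inhibition above about 35% when tested at 20 µM, limit read from the data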;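 further: plate controls were DMSO wells with enzyme for no effect and DMSO wells lacking enzyme for full effect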
Target sequence (Q2TB90 whole entry, looked up): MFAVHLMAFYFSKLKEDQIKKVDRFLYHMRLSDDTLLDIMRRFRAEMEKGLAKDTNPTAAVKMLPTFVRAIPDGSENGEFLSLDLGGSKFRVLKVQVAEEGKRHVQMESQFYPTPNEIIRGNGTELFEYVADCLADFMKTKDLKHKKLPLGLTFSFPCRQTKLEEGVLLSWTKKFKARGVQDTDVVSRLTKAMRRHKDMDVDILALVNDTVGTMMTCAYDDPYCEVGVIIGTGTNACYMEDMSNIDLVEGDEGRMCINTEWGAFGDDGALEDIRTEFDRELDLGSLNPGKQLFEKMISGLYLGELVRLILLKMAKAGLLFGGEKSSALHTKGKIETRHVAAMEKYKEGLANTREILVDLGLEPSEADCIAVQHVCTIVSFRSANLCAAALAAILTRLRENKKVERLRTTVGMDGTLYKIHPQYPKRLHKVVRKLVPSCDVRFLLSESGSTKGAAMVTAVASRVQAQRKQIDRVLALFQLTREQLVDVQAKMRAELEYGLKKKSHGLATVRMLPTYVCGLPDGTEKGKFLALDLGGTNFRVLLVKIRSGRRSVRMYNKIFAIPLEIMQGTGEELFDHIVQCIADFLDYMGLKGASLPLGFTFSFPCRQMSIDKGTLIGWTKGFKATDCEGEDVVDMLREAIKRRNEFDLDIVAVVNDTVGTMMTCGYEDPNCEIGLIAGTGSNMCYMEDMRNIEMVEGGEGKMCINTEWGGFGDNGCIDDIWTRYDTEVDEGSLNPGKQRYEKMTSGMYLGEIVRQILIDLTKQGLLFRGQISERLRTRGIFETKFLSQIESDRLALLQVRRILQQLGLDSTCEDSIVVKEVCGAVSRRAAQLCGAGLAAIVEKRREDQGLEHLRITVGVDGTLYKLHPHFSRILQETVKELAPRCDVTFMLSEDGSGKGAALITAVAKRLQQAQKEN
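Assay system – recombinant HKDC1 (HK5) hexokinase enzyme, produced in-house · Input – HKDC1 at 5 µg/mL · Reagent – glucose plus 1 mM ATP as hexokinase substrates · Timing – 90 min reaction incubation at room temperature, dark · Measured by – G6PDH/diaphorase-coupled fluorescence, 1 mM NADP, 100 µM resazurin, 525/613 nm · Benchmarks – DMSO-enzyme wells negative, buffer-substituted wells positive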
Diaphorase inh: counter-screen for diaphorase-based assays: diaphorase inhibitors and chemical oxidizers; diaphorase resazurin-to-resorufin fluorescence, NADH, 16 min; bacterial (C. kluyveri) enzyme, not human; inhibition, % at 20 µM; hit rate 0.69% among 190,000; AID 1217;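 active means primary screen inhibition at 20 µM above a set limit, cut at about 50% in these data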;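 further: plate controls were DMSO with full reaction for no effect and wells lacking NADH for full effect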
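material = Clostridium kluyveri diaphorase enzyme | amount = 0.14 U/mL diaphorase, enzyme working solution | schedule = incubation 16 min, room temperature | detection = fluorescence of resorufin formed from resazurin, Ex 544/Em 590 nm | benchmarks = positive control minus NADH, DMSO neutral control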
G6PDH CS: L. mesenteroides G6PDH inhibition counter-screen; inhibition, % at 5 µM; hit rate 0.12% among 200,000; Purified L. mesenteroides G6PDH, diaphorase/resazurin coupled fluorescence, 45 min; in the data active means inhibition above about 50%
PfG6PD inh: PfG6PD (Plasmodium falciparum) enzyme inhibition | PfGluPho enzyme, NADPH resazurin-diaphorase fluorescence | inhibition, % at 20 µM | hit rate 0.78% among 350,000;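 active means inhibition reaching at least a set limit at 20 µM in the primary screen, cut at about 59% in these data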;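 further: 0% = DMSO wells with substrate and 100% = DMSO wells lacking glucose-6-phosphate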
HKDC1 act conf: HKDC1 (human) activation, single-dose confirmed; hit rate 14% among 740; shares compounds with HKDC1 inh; inhibition, % at 20 µM; recombinant HKDC1, G6PDH/diaphorase resazurin fluorescence; stronger effect = lower value;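 active means inhibition at or below a set negative limit, negative inhibition meaning the enzyme was activated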
PfGluPho conf: PfG6PD inhibition, single-dose confirmed | shares compounds with PfG6PD inh | recombinant PfGluPho, NADPH-diaphorase-resazurin fluorescence | inhibition, % at 20 µM | hit rate 34% among 2,400;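 active means inhibition of at least 50% at 20 µM in any single replicate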;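 further: 0% = DMSO with substrate and 100% = DMSO lacking glucose-6-phosphate substrate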
Diaphorase 10uM: diaphorase inhibition or oxidation at 10 uM NADPH; shares compounds with PfG6PD inh; diaphorase-coupled resazurin reduction, fluorescence, NADPH 10 uM; inhibition, % at 20 µM; hit rate 39% among 820;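 active means average inhibition reaching 50% or more with the compound at 20 µM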;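 further: resorufin red fluorescence formed as diaphorase reduces resazurin using NADPH; 0% = DMSO with enzyme and 100% = DMSO without enzyme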
Diaphorase 30uM: counter-screen for P. falciparum G6PD inhibitors: diaphorase inhibitors, oxidizers. shares compounds with PfG6PD inh. Diaphorase/resazurin coupled assay, resorufin fluorescence, 30 uM NADPH. inhibition, % at 20 µM. hit rate 29% among 820. AID 504863;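 active means inhibition averaging 50% or more, tested at 20 µM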;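 further: 0% = DMSO with enzyme and 100% = DMSO wells lacking diaphorase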
Active calls of the source: *; . = no result given; ! = not active in a repeat.

SMILES | HKDC1 inh | Diaphorase inh | G6PDH CS | PfG6PD inh | HKDC1 act conf | PfGluPho conf | others
COC(=O)c1ccc(CCc2cc(O)c(Br)cc2O)cc1 | 69.1* | . | . | 119.2* | 54.2 | 19.0
O=C1C=CC(=O)c2c(O)c(N3CCN(CCO)CC3)c(Cl)c(O)c21 | 32.1 | . | . | 102.5* | 10.2 | 89.3* | Diaphorase 10uM=53.9*;Diaphorase 30uM=57.4*
CCOc1cc(/C=C2\C(=N)N3N=C(S(=O)(=O)CC)SC3=NC2=O)ccc1OC(=O)c1ccco1 | 15.0 | . | . | -3.3 | . | .
CC[C@@H](NS(=O)(=O)c1ccc(C)cc1)C(=O)Oc1ccc2c3c(c(=O)oc2c1)CCC3 | 34.2 | 17.8 | -12.0 | 40.0 | 1.1 | .
O=C1C(=C(I)I)c2ccccc2-c2ccccc21 | 60.7* | . | . | 103.6* | 31.7 | 60.5* | Diaphorase 10uM=60.7*;Diaphorase 30uM=70.1*
Cc1ncsc1C(=O)Nc1nc2c(s1)CCCC2 | -4.8 | -8.5 | 5.7 | -1.0 | . | .
Cc1sc(-c2ccccn2)nc1OC(=O)c1ccc(F)cc1F | -49.7 | 8.6 | 0.9 | 16.4 | -27.0 | .
O=C1C(Cl)=C(Nc2ccccc2)C(=O)c2ccccc21 | -38.4 | 31.2 | 45.1 | -16.6 | . | .
Cn1c(=O)n(C)c2cc3[nH]cnc3cc21 | 1.0 | . | . | 4.1 | . | .
Cc1ccc(-c2cn(CCN)c(-c3ccc(Cl)nc3)n2)cc1 | 2.0 | . | . | -9.8 | . | .
C/C(=C\COc1ccc2ccc(=O)oc2c1)CC[C@@H](O)C(C)(C)O | -5.0 | . | . | -5.8 | . | .
COc1cc(CN2CCCC(C(=O)c3ccc4c5c(cccc35)CC4)C2)cc(OC)c1O (configuration not stated) | 33.7 | 46.4 | 62.1* | 73.6* | 25.7 | 78.9* | Diaphorase 10uM=16.4;Diaphorase 30uM=-0.1
c1ccc(COn2nnc3ccccc32)c(COn2nnc3ccccc32)c1 | 9.4 | 19.0 | -8.0 | 49.9 | . | 14.4
CN(C)c1ccc(Cc2cc3c(O)ccc(O)c3cc(Cc3ccc(N(C)C)cc3)c2=O)cc1 | 60.4* | . | . | 113.3* | 44.7 | 83.5* | Diaphorase 10uM=11.1;Diaphorase 30uM=3.7
CCN1CCCC1CNC(=O)c1ccc2c(c1)NC(=O)/C(=C\c1ccc(OC)c(OC)c1)S2 (configuration not stated) | 16.6 | . | . | 16.9 | . | .
C=CS(=O)(=O)c1c2cc(OC)ccc2nc2ccc(OC)cc12 | 34.0 | . | . | 68.8* | 4.1 | 20.4
Cc1ccc(-n2c(N)c(C(=O)NCc3ccco3)sc2=S)cc1 | 0.3 | 16.0 | 2.9 | 58.6 | . | .
COc1ccc(-n2nnnc2SCC(=O)Nc2ccccc2F)cc1 | -6.4 | . | . | -6.1 | . | .
O=C1C=CC(=O)C(C2=C3C(=O)N(CCc4ccccc4)CC(=O)N3CCC2)=C1 | 63.1* | 27.0 | 11.8 | 110.0* | 70.9 | 114.0* | Diaphorase 10uM=98.8*;Diaphorase 30uM=82.2*
Cc1ccc(C(=O)c2c(C)oc3c2C(=O)C(=O)c2ccccc2-3)cc1 | 48.4* | 56.7* | 63.3* | 106.7* | 46.2 | 92.0* | Diaphorase 10uM=92.1*;Diaphorase 30uM=97.9*
C[n+]1c(-c2ccccc2)cc2c(=Cc3ccc([N+](=O)[O-])cc3)c3ccccc3n21 | 36.3* | . | . | 76.3* | 6.0 | 49.9* | Diaphorase 10uM=-15.7;Diaphorase 30uM=-4.9
CCOC(=O)c1ccccc1NC(=O)c1ccc2nc[nH]c2c1 | 4.1 | . | . | -2.3 | . | .
NS(=O)(=O)c1ccc(Nc2nc(-c3ccc(F)cc3)cs2)cc1 | 15.3 | 18.2 | 1.6 | 16.4 | . | .
Cc1ccc(C(=O)c2coc3c2C(=O)C(=O)c2ccccc2-3)cc1 | 57.1* | 58.2* | 58.5* | 110.0* | 28.6 | 109.8* | Diaphorase 10uM=93.3*;Diaphorase 30uM=100.5*
CCN(CC(=O)Nc1c(F)cccc1F)C(=O)CCc1nc2sc3c(c2c(=O)[nH]1)CCCC3 | -0.5 | . | . | -9.4 | . | .
Cc1oc2c(c1C(=O)c1ccc(Cl)cc1)C(=O)C(=O)c1ccccc1-2 | 54.6* | 59.8* | 60.1* | 116.7* | 46.1 | 88.3* | Diaphorase 10uM=83.3*;Diaphorase 30uM=77.5*
CN(C)c1ccc2nc3ccc(=[N+](C)C)cc-3sc2c1 | 35.6* | -22.0 | 1.1 | 112.1* | 25.0 | 84.0* | Diaphorase 10uM=79.5*;Diaphorase 30uM=78.3*
COc1ccc(F)cc1Cn1nc(C(=O)O)c2ccccc2c1=O | -4.1 | . | . | -2.6 | . | .

Assay outcomes as filed in PubChem.
